Assay results as given in the EternaBench riboswitch data.

System: MS2 coat protein
Test: apparent Kd, MS2 coat protein; higher = weaker binding; RNA-MaP array; FMN 200 µM where present
Method in brief: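 SNAP-549-labelled MS2 coat protein, doubled from 0.7 or 1.5 nM to 3 µM, was titrated over designs transcribed by stalled E. coli RNA polymerase on Illumina sequencing-chip clusters. Titrations were run without and then with constant ligand in 100 mM Tris-HCl pH 7.5, 80 mM KCl, 4 mM MgCl2, BSA, DTT, yeast tRNA and Tween-20. The apparent Kd is the median of filtered per-cluster fits to green signal normalised to red-channel RNA signal and control-cluster median Fmax.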

[1] = designed as: ON switch for flavin mononucleotide, no ligand
[2] = ligand present: flavin mononucleotide, designed as: ON switch for flavin mononucleotide
[3] = designed as: OFF switch for flavin mononucleotide, no ligand
[4] = ligand present: flavin mononucleotide, designed as: OFF switch for flavin mononucleotide

AAACACGGACAUGAGGAUCACCCAUGUGGCGAAAGCCUUGGGAGAAGGCAGUAUGCAAAGCAUUCUGAGGAUAUUCAUACCGUG
apparent Kd [1]: 926 nM | apparent Kd [2]: 68.9 nM

UCUCGAUGUGUAGGAUAUCUGACCACUAUGACAAGAGAAGGGCACAUGAGGAUCACCCAUGUGGAGGACCACUGGUUCAGAUUA
apparent Kd [3]: 40.9 nM | apparent Kd [4]: 51 nM

UACCGCUCUGAAGGAUAUCCACUGGGAUGCUGGAUGUAUGAGCGUACAUGAGGAUCACCCAUGUAGGAGAAGGUCAGGCAUUCC
apparent Kd [3]: 5.8 nM | apparent Kd [4]: 7.84 nM

UCAUGGAAGUAGAAGGGUAAUAUAUUAGAUUUUACUAUUAGAUGUAGAUAUACAGGAUAUGCGAACAUGAGGAUCACCCAUGUG
apparent Kd [3]: 62.7 nM | apparent Kd [4]: 35.6 nM

UUUUAACAUGAGGAUCACCCAUGUGAGGAUAUCGAAAUUUAUAUUUAUAUUUAUAAUUCGAGAAGGCACAUUUU
apparent Kd [3]: 179 nM | apparent Kd [4]: 141 nM

GGGAGUGGAGGGAAUAACAUGAGGAUCACCCAUGUAUGGGAGAGAAGGCAGGUUGGAGGGCGAUCUGAGGAUAUUUAGACUCUU
apparent Kd [1]: 19.9 nM | apparent Kd [2]: 13.5 nM

AAGUAGAUCCGAGGAUAUACAAUCUGGAAUCGGUACAUGAGGAUCACCCAUGUAGAAGGCGGAUCUACAGGUACUAAAGUACCA
apparent Kd [3]: 7.88 nM | apparent Kd [4]: 38.8 nM

GAAUGUAAAGAGAAGGGCUACUGGUUGAAACCUGCGGCCUCUGGAACAUGAGGAUCACCCAUGUAGCAGGAUAUCUUUGCGUCA
apparent Kd [3]: 192 nM | apparent Kd [4]: 29.5 nM

ACAUACAUUCGAGGAUAUCGGUGAUAACUCAAACGAGAAGGCGAUUUAAAACAUAAUGCUGUAGACAUGAGGAUCACCCAUGUA
apparent Kd [1]: 497 nM | apparent Kd [2]: 137 nM

GCAAAGCCUGACAUGAGGAUCACCCAUGUUAGAUUGUUAUGUCAGGAUAUUGUCUAGCCACUAGACAAGAAGGGAUGCUUUGCU
apparent Kd [1]: 384 nM | apparent Kd [2]: 32.9 nM

GGUUGGCGAGGAUAUACAUGAGGAUCACCCAUGUGGUCCUGUGGCUGGUCUUACCUUUGUAGAAGGCGCGGGUC
apparent Kd [3]: 88.4 nM | apparent Kd [4]: 93.2 nM

UGAUAGGACAGAGGAUAUACGUGCUAGAGAUACUAGCUACAAAUCCUUACAUGAGGAUCACCCAUGUAGAAGGCUGUCCUAUCU
apparent Kd [3]: 19.3 nM | apparent Kd [4]: 39.4 nM

ACAAUGUUAGGAUAUCUGAGAAUUAGUCUCGACUAGUCGAAGGAGAAGGAACAUGAGGAUCACCCAUGUAGAUC
apparent Kd [3]: 43.4 nM | apparent Kd [4]: 275 nM

UCAUGAUAUGUAGGAUAUCACAUUUAUUGAUUAAUAUAUGAAUAUAGAAUUUGAGAAGGACAUUUACAUGAGGAUCACCCAUGU
apparent Kd [3]: 15.8 nM | apparent Kd [4]: 16.7 nM

UCCAACAUGAGGAUCACCCAUGUACAGGAUAUUAGAUCAGCUCAGCGCGUCCGUCAAGAUAUUUCUAAGAAGGGUACUGGGUAC
apparent Kd [3]: 20.2 nM | apparent Kd [4]: 33.1 nM

AGCUGUGGCCGAGGAUAUCUAAAUUCUCAAAACGAAAUAUAAUCGAACAUGAGGAUCACCCAUGUAGAGAAGGCGGUCUCAGCA
apparent Kd [3]: 39 nM | apparent Kd [4]: 298 nM

GUCGGAAACGACAAAAGUAUGGAUCCAGAAGGCAUGACACAUGAGGAUCACCCAUGUCUAAGACAUGAGGAUAUGGAUCCAUAC
apparent Kd [1]: 5.24 nM | apparent Kd [2]: 3.67 nM

UCUUUCGUUGUGAGGAUAUGCCCAAAUAAAAGCGGGCAGAAGGCACAUGAGGAUCACCCAUGUCCUGCGGUUUU
apparent Kd [3]: 22.8 nM | apparent Kd [4]: 288 nM

ACAUGAGGAUCACCCAUGUGAACAUAGGAUAUUGGUGAUCAGGCAUGUUAUACAGGAUAUGUCUGCGAGAAGGAUGCACGUUGC
apparent Kd [1]: 567 nM | apparent Kd [2]: 341 nM

GUUGCACAAGUUAACAUGAGGAUCACCCAUGUCAAAAGACAUGAGGAUAUGGAGCUGAAGAUUAUCCAGAAGGCAUAAUGCUAA
apparent Kd [1]: 460 nM | apparent Kd [2]: 158 nM

AUGAGAGCAGGAUAUGCAGGUGUGCCGGAAGAAAGAAGAGGACAUGAGGAUCACCCAUGUAGAAGGGCUAACCC
apparent Kd [3]: 41.1 nM | apparent Kd [4]: 19.8 nM

UUCGUGCAGCUUUGCUGUACGCGUACAUGAGGAUCACCCAUGUAGGAUAUGGUACGCUUUGCGUGCUAGAAGGAUAUGGAGAGC
apparent Kd [3]: 15.7 nM | apparent Kd [4]: 16.3 nM

GUUUACCGAGGAUAUACAUGAGGAUCACCCAUGUUCCUAACAAACGUCGGUUCAGCGUGUAGAAGGCGGACCUA
apparent Kd [3]: 17.9 nM | apparent Kd [4]: 28.4 nM

UGACUGAAGCAAGGAUAUUGUAAAGUUAUCGUACAAGAAGGUGCUGUUUAUGUCUCUUUACAUGAGGAUCACCCAUGUUUUUAU
apparent Kd [1]: 32.8 nM | apparent Kd [2]: 24.6 nM

AAUUCAAACAGAGGAUAUUGUUUAUCUCUAUUGCAAGAAGGCUGAUCUUACUACUUACUUAUGAAACAUGAGGAUCACCCAUGU
apparent Kd [1]: 36.6 nM | apparent Kd [2]: 31.8 nM

GGAUCGAAUGUGAGGAUAUGCUGGUCCUUGGAUCAGCAGAAGGCACAUGAGGAUCACCCAUGUUUCCACGGUCC
apparent Kd [3]: 127 nM | apparent Kd [4]: 869 nM

GAAGCGCUUGACAUGAGGAUCACCCAUGUUAGAUUGUUAUGUCAGGAUAUAGUCUAGAAACUAGACUAGAAGGGAUAUGCUUCU
apparent Kd [1]: 300 nM | apparent Kd [2]: 43.1 nM

GCUAGUGCAGGAUAUGCGUGGGAUGUUAUCCAUUUUCAUCUACAUGAGGAUCACCCAUGUAGAAGGGCACCCUU
apparent Kd [3]: 29.3 nM | apparent Kd [4]: 110 nM
